Measured values reported in article PMC3774010 (Cancer research, 2013).

Legend:
[1] = tested on: H1299 lung cancer xenografts; assay: H1299 lung cancer xenografts in nude mice; format: in vivo; settings: for anti-tumor efficacy compared with ABT-737: 30mg/kg/d i.p. for 14 days
[2] = tested on: normal human bronchial epithelial cells (BEAS-2B); assay: Cytotoxicity in lung cancer cells versus normal bronchial epithelial cells; format: cell-based
In short: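 Cells were seeded at 6×10^3–8×10^3 per well, grown overnight, then treated 72 h. Surviving fraction read by sulforhodamine B protein-stain assay. BEAS-2B and A549 were kept in DMEM/F-12 with 10% FBS, and H1299 in RPMI 1640 with 5% FBS plus 5% bovine serum. Lung cancer lines received 0, 0.5, 1, 2, 5, 10 or 30µM.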

[3] = tested on: A549-P and A549-IRR xenografts; assay: A549-P and A549-IRR lung cancer xenografts in mice; format: in vivo
Bcl-XL/Bak = Bcl-XL/Bak (Homo sapiens, UniProt Q07817); assay: Co-immunoprecipitation of Bcl-XL/Bak in H1299 cells; format: cell-based; settings: 0.1–5µM, 24 h
Sequence of Bcl-XL/Bak (Q07817 whole entry): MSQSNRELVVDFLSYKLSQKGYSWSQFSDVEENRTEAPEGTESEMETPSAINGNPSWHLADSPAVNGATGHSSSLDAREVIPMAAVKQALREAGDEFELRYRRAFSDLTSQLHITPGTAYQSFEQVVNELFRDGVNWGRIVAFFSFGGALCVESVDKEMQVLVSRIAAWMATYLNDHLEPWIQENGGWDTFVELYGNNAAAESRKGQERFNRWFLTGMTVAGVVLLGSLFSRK
In short: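 H1299 cells treated 24 h with test compound at 0.1–5 µM. Lysates were immunoprecipitated with a Bcl-XL antibody (normal IgG as IP control), and co-precipitated Bak and Bcl-XL were detected by Western blot. Total-lysate Bcl-XL and Bak levels were also blotted.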

[4] = tested on: A549-P and A549-IRR cells; assay: Cell growth of A549-P and A549-IRR cells; format: cell-based, human; settings: colony formation 10 days, SRB 72h
H1299 cells [5] = assay: Colony formation assay in Bcl-XL shRNA H1299 cells; format: cell-based, human
human Bcl-XL protein = human Bcl-XL protein (Homo sapiens, UniProt Q07817); assay: Competition fluorescence polarization assay with Bak BH3 peptide, Bcl-XL; format: binding; settings: purified Bcl-XL 6nM, Bak BH3 peptide 3nM
Sequence of human Bcl-XL protein (Q07817 whole entry): as above

Bcl2 = Bcl2 (Homo sapiens, UniProt P10415); assay: Competition fluorescence polarization assay with Bak BH3 peptide, Bcl2; format: binding; settings: 0.1~500nM
Sequence of Bcl2 (P10415 whole entry): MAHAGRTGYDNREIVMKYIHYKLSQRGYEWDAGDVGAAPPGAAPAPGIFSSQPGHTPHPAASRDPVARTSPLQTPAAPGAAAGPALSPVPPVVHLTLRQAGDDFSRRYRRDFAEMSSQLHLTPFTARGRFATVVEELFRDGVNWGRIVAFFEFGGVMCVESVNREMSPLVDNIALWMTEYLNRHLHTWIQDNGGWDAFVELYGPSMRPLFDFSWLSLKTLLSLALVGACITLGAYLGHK

Bak = Bak oligomerization; format: cell-based, human; settings: H1299 cells, BMH cross-linking
In short: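 H1299 cells exposed to increasing test compound concentrations (0.1–5µM) for 24 h. Mitochondria isolated by subcellular fractionation and taken up in PBS (pH7.2) conjugation buffer. BMH and EDTA added to cross-link Bak sulfhydryls, 1 h at room temperature, then DTT quench for 15 min at room temperature. Products resolved by SDS-PAGE and Western blotted with anti-Bak.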

A549 cells = assay: SRB cell growth assay, A549; format: cell-based, human; settings: A549, 72 h
In short: (§1)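 Cells seeded at 6×10^3–8×10^3 per well, grown overnight, then exposed 72 h to test compound (0, 0.5, 1, 2, 5, 10, 30 µM). Surviving fraction measured by sulforhodamine B protein staining; IC50 calculated from the dose series. Data given as mean ± S.D.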

Bfl-1/A1 = target: T1, Bfl-1/A1 (Homo sapiens, UniProt Q16548); assay: Competition fluorescence polarization assay with Bak BH3 peptide, Bfl-1/A1; format: binding; settings: 0.1~500nM
T1 sequence (Q16548 1-175): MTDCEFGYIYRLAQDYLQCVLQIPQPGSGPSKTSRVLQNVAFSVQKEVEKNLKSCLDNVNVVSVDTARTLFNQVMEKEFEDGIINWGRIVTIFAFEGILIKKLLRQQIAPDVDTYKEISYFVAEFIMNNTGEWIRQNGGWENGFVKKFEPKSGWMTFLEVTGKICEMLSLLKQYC

Bcl-w = target: T2, Bcl-w (Homo sapiens, UniProt Q92843); assay: Competition fluorescence polarization assay with Bak BH3 peptide, Bcl-w; format: binding; settings: 0.1~500nM
T2 sequence (Q92843 1-193): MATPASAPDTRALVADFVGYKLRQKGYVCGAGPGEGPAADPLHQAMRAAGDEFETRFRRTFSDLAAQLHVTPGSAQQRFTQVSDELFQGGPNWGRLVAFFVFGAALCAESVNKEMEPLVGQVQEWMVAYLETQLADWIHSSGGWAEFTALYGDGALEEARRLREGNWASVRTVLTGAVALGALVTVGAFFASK

Nu/Nu nude mice [6] = assay: In vivo toxicity: body weight, blood analysis, histopathology; settings: for platelet reduction compared with ABT-737: 30mg/kg/d i.p. for 14 days
In short: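 Nu/Nu mice given test compound i.p. daily at various doses (dose-finding: 10–50 mg/kg/d up to 25 days, 6 mice/dose; xenograft mice: 30 mg/kg/d for 14 days). Body weight recorded every other day. Terminal cardiac-puncture blood (250 µL, EDTA) under anaesthesia analyzed for WBC, RBC, platelets, ALT, AST, BUN. Organs examined by H&E histology.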

Bcl-XL/Bax = Bcl-XL/Bax (Homo sapiens, UniProt Q07817); assay: Bcl-XL/Bax complex disruption in cells; format: cell-based
Sequence of Bcl-XL/Bax (Q07817 whole entry): as the sequence (Q07817 whole entry) above

H157 cells = assay: SRB cell growth assay, H157; format: cell-based, human
In short: as §1

H1299 cells [7] = assay: SRB cell growth assay, H1299; format: cell-based, human
In short: as §1

Mcl-1 = Mcl-1 (Homo sapiens, UniProt Q07820); assay: Competition fluorescence polarization assay with Bak BH3 peptide, Mcl-1; format: binding; settings: 0.1~500nM
Sequence of Mcl-1 (Q07820 whole entry): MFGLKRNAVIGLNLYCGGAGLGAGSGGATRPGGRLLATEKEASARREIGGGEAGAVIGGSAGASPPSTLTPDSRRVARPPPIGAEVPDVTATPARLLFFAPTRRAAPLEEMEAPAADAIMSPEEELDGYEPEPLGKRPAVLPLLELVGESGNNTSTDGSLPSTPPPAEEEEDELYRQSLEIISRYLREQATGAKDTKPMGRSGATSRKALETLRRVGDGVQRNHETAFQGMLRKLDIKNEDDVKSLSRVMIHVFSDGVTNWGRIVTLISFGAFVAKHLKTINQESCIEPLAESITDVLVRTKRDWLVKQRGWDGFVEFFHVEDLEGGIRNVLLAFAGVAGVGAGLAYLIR

Nu/Nu nude mice [8] = assay: Maximum tolerated dose
Cyt c release = assay: Cytochrome c release from mitochondria in H1299 cells; format: cell-based, human
In short: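 Test compound given to H1299 cells at increasing concentrations (0.1–5µM) for 24 h. Subcellular fractionation separated mitochondrial and cytosolic fractions. Cytochrome c detected in the fractions by Western blot, with prohibitin as the mitochondrial marker.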

Nu/Nu nude mice [9] = settings: mouse, in vivo, ip

SMILES	anti-tumor efficacy compared with ABT-737 ([1]; H1299 xenografts)	cytotoxicity against lung cancer cells compared to normal human bronchial epithelial cells [2]	sensitivity of A549-P and A549-IRR cells [4]	sensitivity of H1299 cells after depletion of endogenous Bcl-XL (H1299 cells [5])	Ki (human Bcl-XL protein)	binding affinity with Bcl2 (Bcl2)	IC50 (A549 cells; SRB assay)	binding affinity with Bfl-1/A1 (Bfl-1/A1)	binding affinity with Bcl-w (Bcl-w)	platelet reduction compared with ABT-737 (Nu/Nu nude mice [6])	IC50 (H157 cells; H157, 72 h, SRB assay)	IC50 (H1299 cells [7]; H1299, 72 h, SRB assay)	binding affinity with Mcl-1 (Mcl-1)	further results
CCOc1ccc(-c2nc3ccc(-c4nc5ccc(N6CCN(C)CC6)cc5[nH]4)cc3[nH]2)cc1 [BXI-72]	more potent efficacy against human lung cancer than ABT-737	relatively selective cytotoxicity	remained sensitive	significantly reduced the sensitivity	0.9 ± 0.15 nM	very low binding affinities	680 ± 80 nM	very low binding affinities	very low binding affinities	less effect on platelet than ABT-737	1870 ± 160 nM	490 ± 120 nM	very low binding affinities	effect on established lung cancer xenografts ([1]; H1299 xenografts, 10, 20 and 30mg/kg/d i.p. for 14 days): dose-dependent regression; apoptosis in tumor tissues (active caspase 3 IHC) ([1]; H1299 xenografts, 10-30mg/kg/d i.p. 14 days): dose-dependent apoptosis; effect on tumors derived from A549-P and A549-IRR cells ([3]; 20mg/kg/d ×18): repressed tumors derived from both A549-P and A549-IRR cells; normal tissue toxicities ([3]; A549 xenograft mice, 20mg/kg/d): no significant normal tissue toxicities; Bcl-XL/Bak dissociation (Bcl-XL/Bak): dose-dependent Bcl-XL/Bak dissociation; Bak oligomerization (Bak): facilitated the formation of Bak dimers, trimers and multimers; liver histology (Nu/Nu nude mice [6]; 50mg): hepatocellular necrosis; ALT, AST, BUN, WBC and RBC (Nu/Nu nude mice [6]; 10–30mg/kg/d): no significant increases in ALT, AST and BUN or decreases in WBC and RBC; histopathology of normal tissues (Nu/Nu nude mice [6]; 10–30mg/kg/d): no evidence of normal tissue toxicities; body weight (Nu/Nu nude mice [6]; 20–30mg/kg): well tolerated without weight loss; ALT, AST and BUN (Nu/Nu nude mice [6]; 40–50mg/kg/d for two weeks): increases in ALT, AST and BUN; platelets (Nu/Nu nude mice [6]; increased doses of BXI-72, mice): dose-dependent reduction of platelets; Bcl-XL/Bax complexes (Bcl-XL/Bax): disrupts Bcl-XL/Bax complexes; lethality (Nu/Nu nude mice [8]; 50mg/kg/d i.p., six mice, within 10 days): uniformly lethal; death (Nu/Nu nude mice [8]; 10 to 30mg/kg/d i.p., after 25 days of daily administration): no death recorded; Cyt c release from mitochondria (Cyt c release): facilitate Cyt c release from mitochondria; maximum tolerated dose (MTD) (Nu/Nu nude mice [9]): 30~40 mg/kg/d
CN(C)CC[C@H](CSc1ccccc1)Nc1ccc(S(=O)(=O)NC(=O)c2ccc(N3CCN(Cc4ccccc4-c4ccc(Cl)cc4)CC3)cc2)cc1[N+](=O)[O-] [ABT-737, reference compound]	–	–	–	–	–	–	–	–	–	–	–	–	–	IC50 (A549 cells; Homo sapiens): 19400 ± 1230 nM; IC50 (H157 cells; Homo sapiens, NCI-H157, 72 h): 27600 ± 1490 nM; IC50 (H1299 cells [7]; Homo sapiens, NCI-H1299, 72 h): 40500 ± 3560 nM
CCOc1ccc2nc3cc(N=Nc4ccc(N)nc4N)ccc3c(N)c2c1 [BXI-61]	more potent efficacy against human lung cancer than ABT-737	relatively selective cytotoxicity	remained sensitive	significantly reduced the sensitivity	14.8 ± 1.54 nM	very low binding affinities	3170 ± 280 nM	very low binding affinities	very low binding affinities	less effect on platelet than ABT-737	5710 ± 490 nM	1790 ± 120 nM	very low binding affinities	potency against lung cancer in vivo ([1]; 40mg/kg/d): high potency against lung cancer; normal tissue toxicities (Nu/Nu nude mice [6]; 40mg/kg/d): without significant normal tissue toxicities except for a slight decrease in platelets
